Converted amounts (≈) assume the structure as drawn. The source made the active and inactive calls. No cut-off for these calls is given here.
Legend:
Staphylococcus aureus [1] = assay: Antimicrobial activity against Staphylococcus aureus DSM 346 by serial dilution method; type: functional
Procedure, shortened: (§1)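 MIC by serial dilution in microtiter plates, in triplicate. YMG medium for yeasts and filamentous fungi, EBS for bacteria. Starting concentration 300 μg/mL.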

KB 3-1 [2] = assay: Cytotoxicity against human KB 3.1 cells assessed as inhibition of cell growth at 37 ug/ml after 5 days by MTT assay; type: cell-based; details: kb 3-1, 120 h
L929 [3] = assay: Cytotoxicity against mouse L929 cells assessed as inhibition of cell growth at 37 ug/ml after 5 days by MTT assay; type: cell-based; details: l929, 120 h
Wickerhamomyces anomalus = assay: Antimicrobial activity against Pichia anomala DSM 6766 by serial dilution method; type: functional; procedure, shortened: as §1
Mucor plumbeus = assay: Antimicrobial activity against Mucor plumbeus MUCL 49355 by serial dilution method; type: functional; procedure, shortened: as §1
Bacillus subtilis = assay: Antimicrobial activity against Bacillus subtilis DSM 10 by serial dilution method; type: functional; procedure, shortened: as §1
Yamadazyma tenuis = assay: Antimicrobial activity against Candida tenuis MUCL 29982 by serial dilution method; type: functional; procedure, shortened: as §1
Escherichia coli [4] = details: DSM 498
Micrococcus luteus = assay: Antimicrobial activity against Micrococcus luteus DSM 1790 by serial dilution method; type: functional; procedure, shortened: as §1
Escherichia coli [5] = assay: microbe, parasite or virus in culture; details: DSM 498
Staphylococcus aureus [6] = assay: Antimicrobial activity against Staphylococcus aureus DSM 1104 by serial dilution method; type: functional
Candida albicans [7] = assay: Antimicrobial activity against Candida albicans DSM 11225 by serial dilution method; type: functional
Staphylococcus aureus [8] = assay: Antibiofilm activity against Staphylococcus aureus DSM 1104 at 150 ug/ml after 24 hrs by crystal violet staining based assay relative to control; type: functional; details: DSM 1104, 24 h
Procedure, shortened: (§2)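 S. aureus set to 0.5 McFarland turbidity and grown with serially diluted compounds in CASO broth with 4% glucose, 24 h, 37 °C. Biofilm stained with crystal violet 15 min, washed three times, dye extracted with dilute acetic acid, absorbance read at 550 nm. Two repeats of three parallel experiments; methanol as negative control.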

Candida albicans [9] = assay: Antibiofilm activity against Candida albicans DSM 11225 preformed biofilm after 24 hrs by MTT assay; type: functional, organism-based
Procedure, shortened: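 C. albicans set to 0.5 McFarland turbidity; biofilm preformed 4 h at 37 °C in SB broth, then treated with serially diluted compounds for a further 24 h at 37 °C. Dispersal read by MTT reduction. Triplicate, two repetitions; methanol as negative control.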

Staphylococcus aureus [10] = assay: Antibiofilm activity against Staphylococcus aureus DSM 1104 at 37 ug/ml after 24 hrs by crystal violet staining based assay relative to control; type: functional; details: DSM 1104, 24 h; procedure, shortened: as §2
Staphylococcus aureus [11] = assay: Antibiofilm activity against Staphylococcus aureus DSM 1104 preformed biofilm after 24 hrs by crystal violet staining based assay; type: functional, organism-based
Procedure, shortened: (§3)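 S. aureus set to 0.5 McFarland turbidity; biofilm preformed 24 h in CASO broth with 4% glucose, then exposed to compounds a further 24 h at 37 °C. Remaining biofilm quantified by crystal violet staining. Triplicate, two repetitions.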

Staphylococcus aureus [12] = assay: Antibiofilm activity against Staphylococcus aureus DSM 1104 at 75 ug/ml after 24 hrs by crystal violet staining based assay relative to control; type: functional; details: DSM 1104, 24 h; procedure, shortened: as §2
L929 [13] = assay: Cytotoxicity against mouse L929 cells assessed as inhibition of cell growth after 5 days by MTT assay; type: cell-based; details: L929, 120 h
Procedure, shortened: (§4)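 IC50 determined by the previously described in vitro cytotoxicity method against mouse fibroblast L929 and HeLa-derived KB-3.1 cells. Compounds were tested from a starting concentration of 37 μg/mL.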

Candida albicans [14] = assay: Antibiofilm activity against Candida albicans DSM 11225 preformed biofilm at 8 ug/ml after 24 hrs by MTT assay relative to control; type: functional; details: DSM 11225, 24 h
Staphylococcus aureus [15] = assay: Antibiofilm activity against Staphylococcus aureus DSM 1104 at 64 ug/ml after 24 hrs by crystal violet staining based assay relative to control; type: functional; details: DSM 1104, 24 h; procedure, shortened: as §2
Candida albicans [16] = assay: Antibiofilm activity against Candida albicans DSM 11225 preformed biofilm at 16 ug/ml after 24 hrs by MTT assay relative to control; type: functional; details: DSM 11225, 24 h
Staphylococcus aureus [17] = assay: Antibiofilm activity against Staphylococcus aureus DSM 1104 preformed biofilm at 64 ug/ml after 24 hrs by crystal violet staining based assay relative to control; type: functional; details: DSM 1104, 24 h; procedure, shortened: as §3
Staphylococcus aureus [18] = assay: Antibiofilm activity against Staphylococcus aureus DSM 1104 preformed biofilm at 128 ug/ml after 24 hrs by crystal violet staining based assay relative to control; type: functional; details: DSM 1104, 24 h; procedure, shortened: as §3
Staphylococcus aureus [19] = assay: Antibiofilm activity against Staphylococcus aureus DSM 1104 preformed biofilm at 256 ug/ml after 24 hrs by crystal violet staining based assay relative to control; type: functional; details: DSM 1104, 24 h; procedure, shortened: as §3
Staphylococcus aureus [20] = assay: Antibiofilm activity against Staphylococcus aureus DSM 1104 at 16 ug/ml after 24 hrs by crystal violet staining based assay relative to control; type: functional; details: DSM 1104, 24 h; procedure, shortened: as §2
KB 3-1 [21] = assay: Cytotoxicity against human KB 3.1 cells assessed as inhibition of cell growth after 5 days by MTT assay; type: cell-based; details: KB 3-1, 120 h; procedure, shortened: as §4
Staphylococcus aureus [22] = assay: Antibiofilm activity against Staphylococcus aureus DSM 1104 at 256 ug/ml after 24 hrs by crystal violet staining based assay relative to control; type: functional; details: DSM 1104, 24 h; procedure, shortened: as §2
Staphylococcus aureus [23] = assay: Antibiofilm activity against Staphylococcus aureus DSM 1104 after 24 hrs by crystal violet staining based assay; type: functional, organism-based; procedure, shortened: as §2
Staphylococcus aureus [24] = assay: Antibiofilm activity against Staphylococcus aureus DSM 1104 at 128 ug/ml after 24 hrs by crystal violet staining based assay relative to control; type: functional; details: DSM 1104, 24 h; procedure, shortened: as §2

Compound | MIC (Staphylococcus aureus [1]) | Activity (KB 3-1 [2]) | Activity (L929 [3]) | MIC (Wickerhamomyces anomalus) | MIC (Mucor plumbeus) | MIC (Bacillus subtilis) | MIC (Yamadazyma tenuis) | MIC (Escherichia coli [4]) | MIC (Micrococcus luteus) [µg/mL] | MIC (Staphylococcus aureus [6]) [µg/mL] | also measured
CC(C)=CCC[C@@](C)(O)[C@@H](O)CC/C(C)=C/CC/C(C)=C/CO[C@@H](C(=O)O)[C@H](CC(=O)O)C(=O)O | inactive | Non-Toxic | Non-Toxic | inactive | inactive | inactive | inactive | inactive | – | – | –
C/C(=C\CC/C(C)=C/CO[C@@H](C(=O)O)[C@H](CC(=O)O)C(=O)O)CC/C=C(\C)CC[C@H](O)C(C)(C)O | inactive | Non-Toxic | Non-Toxic | inactive | 300 µg/mL (≈ 602 µM) | inactive | inactive | inactive | 300 (≈ 602 µM) | – | –
O=C(O)c1cn(C2CC2)c2cc(N3CCNCC3)c(F)cc2c1=O [CIPROFLOXACIN] | – | – | – | – | – | 2.3 µg/mL (≈ 6.94 µM) | – | – | – | – | MIC (Escherichia coli [5]): 2.3 µg/mL (≈ 6.94 µM)
CN(C)[C@@H]1C(=O)C(C(N)=O)=C(O)[C@@]2(O)C(=O)C3=C(O)c4c(O)cccc4[C@@](C)(O)[C@H]3[C@H](O)[C@@H]12 | 1 µg/mL (≈ 2.17 µM) | – | – | – | – | – | – | – | 8.3 (≈ 18 µM) | 1 (≈ 2.17 µM) | –
NYSTATIN | – | – | – | 16.7 µg/mL | 9.4 µg/mL | – | 16.7 µg/mL | – | – | – | MIC (Candida albicans [7]): 16.7 µg/mL
C=C1C(=O)O[C@@H](C)[C@@H]1O | – | – | – | – | – | – | – | – | – | 150 (≈ 1170 µM) | inhibition at 150 µg/mL (Staphylococcus aureus [8]): 99%; Activity (Candida albicans [9]): inactive; inhibition at 37 µg/mL (Staphylococcus aureus [10]): 85%; Activity (Staphylococcus aureus [11]): inactive; inhibition at 75 µg/mL (Staphylococcus aureus [12]): 92%
C/C(=C\CC/C(C)=C/CO[C@@H](C(=O)O)[C@H](CC(=O)O)C(=O)O)CC/C=C(\C)CC/C=C(\C)C(=O)O | inactive | Non-Toxic | Non-Toxic | inactive | inactive | inactive | inactive | inactive | 75 (≈ 152 µM) | – | –
C[C@@H]1CO[C@H]2[C@@H]1CC[C@H](C)[C@]21C=C(CO)CC1 | inactive | Non-Toxic | Non-Toxic | inactive | 75 µg/mL (≈ 317 µM) | 300 µg/mL (≈ 1270 µM) | inactive | inactive | 75 (≈ 317 µM) | – | –
C/C(=C\c1csc(C)n1)[C@@H]1C[C@@H]2O[C@]2(C)CCC[C@H](C)[C@H](O)[C@@H](C)C(=O)C(C)(C)[C@@H](O)CC(=O)O1 [PATUPILONE] | – | – | – | – | – | – | – | – | – | – | IC50 (L929 [13]): 0.0014 µM
CC(C)=CCC/C(C)=C/CC/C(C)=C/CO[C@@H](C(=O)O)[C@H](CC(=O)O)C(=O)O | 150 µg/mL (≈ 378 µM) | Non-Toxic | Non-Toxic | inactive | 75 µg/mL (≈ 189 µM) | 18.8 µg/mL (≈ 47.4 µM) | 37.5 µg/mL (≈ 94.6 µM) | inactive | 9.4 (≈ 23.7 µM) | – | –
CC(C)=CCC/C(C)=C/CC/C(C)=C/CC/C(C)=C/CO[C@@H](C(=O)O)[C@H](CC(=O)O)C(=O)O | 300 µg/mL (≈ 646 µM) | – | Non-Toxic | – | 75 µg/mL (≈ 161 µM) | 300 µg/mL (≈ 646 µM) | 300 µg/mL (≈ 646 µM) | inactive | 37.5 (≈ 80.7 µM) | > 256 | inhibition at 8 µg/mL (Candida albicans [14]): 52%; inhibition at 64 µg/mL (Staphylococcus aureus [15]): 54%; inhibition at 16 µg/mL (Candida albicans [16]): 72%; MIC (Wickerhamomyces anomalus; Hansenula anomala): 150 µg/mL (≈ 323 µM); inhibition at 64 µg/mL (Staphylococcus aureus [17]): 1.5%; inhibition at 128 µg/mL (Staphylococcus aureus [18]): 37%; inhibition at 256 µg/mL (Staphylococcus aureus [19]): 49%; inhibition at 16 µg/mL (Staphylococcus aureus [20]): 28%; MIC (Candida albicans [7]): 64 µg/mL (≈ 138 µM); IC50 (KB 3-1 [21]): 6 µM; inhibition at 256 µg/mL (Staphylococcus aureus [22]): 86%; Activity (Staphylococcus aureus [23]): Dose-dependent effect
COC(=O)C[C@H](C(=O)O)[C@@H](OC/C=C(\C)CC/C=C(\C)CC/C=C(\C)CCC=C(C)C)C(=O)O | 300 µg/mL (≈ 627 µM) | Non-Toxic | Non-Toxic | inactive | 150 µg/mL (≈ 313 µM) | 300 µg/mL (≈ 627 µM) | inactive | inactive | 37.5 (≈ 78.3 µM) | > 256 | inhibition at 64 µg/mL (Staphylococcus aureus [15]): 11%; inhibition at 128 µg/mL (Staphylococcus aureus [24]): 38%; inhibition at 256 µg/mL (Staphylococcus aureus [22]): 86%; Activity (Staphylococcus aureus [23]): Dose-dependent effect
C/C(=C\CC/C(C)=C/CC/C(C)=C/CC/C(C)=C/CO[C@@H](C(=O)O)[C@H](CC(=O)O)C(=O)O)CO | 75 µg/mL (≈ 156 µM) | Non-Toxic | Non-Toxic | inactive | 75 µg/mL (≈ 156 µM) | 37.5 µg/mL (≈ 78 µM) | 37.5 µg/mL (≈ 78 µM) | inactive | 18.8 (≈ 39 µM) | – | –
